According to ChEMBL document CHEMBL1138476 (J Med Chem, 2009):
Activity calls are given as the source filed them. No cut-off for these calls is given here.

What was measured:
Rattus norvegicus [1] = experiment: Ex vivo receptor occupancy of CRF receptor in rat brain at 0.3 mg/kg, po by [125I]sauvagine binding and autoradiography relative to control; type: functional
Summary of the method: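 Rats were given 0.3, 1, 3, 10 or 30 mg/kg po in 0.25% Methocel 60 min before sacrifice. Brains were removed, sectioned and frozen at −80 °C. Ex vivo CRF receptor binding gave occupancy relative to vehicle-treated rats, reported as mean ± SEM.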

Canis familiaris [2] = experiment: Cardiovascular activity in dog assessed as increase in mean […] pressure at 3 mg to 5 mg/kg, iv by dose escalation study; type: functional, Canis lupus familiaris
Summary of the method: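 Anesthetized mongrel dogs on sodium pentobarbital, mechanically ventilated, with left ventricular and arterial pressure transducers and ECG. Four dogs received 6 min iv infusions at escalating 0.3, 1, 3 and 5 mg/kg, 30 min apart; four control dogs received vehicle on the same schedule. Mean arterial pressure and dP/dt were recorded; plasma was sampled after each infusion.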

[3] = Plasma concentration in dog at 0.3 mg/kg after intravenous infusion for 30 mins; type: ADME, organism-based, Canis lupus familiaris; parameters: dose 0.3 mg/kg, route intravenous
[4] = molecular target: T1, Corticotropin-releasing factor receptor 1 (Rattus norvegicus, UniProt P35353); experiment: Displacement of [125I]Tyro-rat/human CRF from CRF1 receptor in rat cortical membrane by gamma counting; type: cell membranes
T1 sequence (P35353 whole entry): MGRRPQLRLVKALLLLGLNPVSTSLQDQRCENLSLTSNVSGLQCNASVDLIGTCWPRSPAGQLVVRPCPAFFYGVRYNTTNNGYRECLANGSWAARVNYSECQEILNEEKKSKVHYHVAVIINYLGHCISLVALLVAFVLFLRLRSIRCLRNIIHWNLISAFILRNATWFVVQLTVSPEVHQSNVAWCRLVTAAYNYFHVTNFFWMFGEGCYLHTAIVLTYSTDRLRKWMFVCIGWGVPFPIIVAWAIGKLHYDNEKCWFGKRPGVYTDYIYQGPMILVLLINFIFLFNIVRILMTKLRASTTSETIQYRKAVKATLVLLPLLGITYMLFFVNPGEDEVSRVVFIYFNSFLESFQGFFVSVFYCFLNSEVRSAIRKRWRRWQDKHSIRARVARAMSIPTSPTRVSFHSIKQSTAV
Summary of the method: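 Binding to CRF receptors in rat cortical homogenate.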

[5] = Half life in Beagle dog at 1 mg/kg, po by cassette dosing; type: ADME, organism-based, Canis lupus familiaris; parameters: dose 1 mg/kg, route oral; settings: in vivo
[6] = AUC (0 to infinity) in chimpanzee at 0.5 mg/kg, iv; type: ADME, organism-based, Pan troglodytes; parameters: time infinity, dose 0.5 mg/kg, route intravenous; settings: plasma
Summary of the method: (§1)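 Chimpanzee PK. Oral: 1 mg/kg in two alert animals, given as a 1 mg/mL suspension in 50–50 (v/v) 0.5% methylcellulose/Tang orange juice with 1% Tween-80. IV: 0.5 mg/kg in one animal in 10% DMAC, 70% propylene glycol and deionized water, infused over 10 min (0.2 mL/kg). EDTA blood was taken predose and at 2–96 h; iv sampling added 6, 15 and 30 min.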

Rattus norvegicus [7] = experiment: Toxicity in rat assessed as time spent on rotarod at 30 mg/kg, po after 1 hr by rotarod test; type: organism-based; parameters: dose 30 mg/kg, route oral; settings: in vivo
Summary of the method: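 Rats, n = 8 per dose, dosed po in 0.25% Methocel 1 h before testing, at 0, 1.0, 3.0, 10, 30 and 100 mg/kg. Read-out is time on rotorod (s), mean ± SEM, compared with the vehicle (zero-dose) group.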

Rattus norvegicus [8] = experiment: Anxiolytic activity in rat assessed as increase in time spent on open arm at 30 mg/kg, po by elevated plus-maze test; type: functional, organism-based; parameters: dose 30 mg/kg
Summary of the method: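 Rat elevated plus maze: percent of test time spent in the open arms. Oral dosing in 0.25% Methocel 60 min before testing; n = 12 per dose, mean ± SEM. Analysed by ANOVA followed by Fisher's LSD comparisons against vehicle.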

Canis familiaris [9] = experiment: Effect on respiratory function in spontaneously breathing mongrel dog assessed as change in heart rate at 5 mg/kg after intravenous infusion for 6 mins (RVb= -0.4+/-0.7 %); type: functional, Canis lupus familiaris
Rattus norvegicus [10] = experiment: Toxicity in rat assessed as total distance traveled at 1 mg/kg, po after 1 hr by spontaneous locomotor test; type: organism-based; parameters: dose 1 mg/kg, route oral; settings: in vivo
Summary of the method: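 Spontaneous locomotor activity in rats dosed po in 0.25% Methocel 1 h pretest; doses up to 100 mg/kg. Compared with the vehicle (zero dose) group, mean ± SEM, N = rats.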

[11] = Oral bioavailability in rat at 5 mg/kg; type: ADME, organism-based; settings: in vivo
Summary of the method: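 Rats (n = 3) were dosed at 1 mg/kg iv in 10% DMAC, 70% propylene glycol and deionized water, and at 5 mg/kg po in 0.5% methylcellulose.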

Rattus norvegicus [12] = experiment: Effect on acute renal function in rat assessed as change in urine urea level per 100 gm body weight at 30 mg/kg, po (RVb= 321+/-62 mg/dl); type: functional
Canis familiaris [13] = experiment: Effect on respiratory function in spontaneously breathing mongrel dog assessed as change in heart rate at 5 mg/kg after intravenous infusion for 15 mins (RVb= -2.3+/-1.7 %); type: functional, Canis lupus familiaris
Canis familiaris [14] = experiment: Effect on respiratory function in spontaneously breathing mongrel dog assessed as change in airway resistance at 5 mg/kg after intravenous infusion for 6 mins (RVb= 3.9+/-4.7 %); type: functional, Canis lupus familiaris
Canis familiaris [15] = experiment: Effect on respiratory function in spontaneously breathing mongrel dog assessed as change in peak expiratory flow at 5 mg/kg after intravenous infusion for 30 mins (RVb= -3.3+/-6.4 %); type: functional, Canis lupus familiaris
Canis familiaris [16] = experiment: Effect on respiratory function in spontaneously breathing mongrel dog assessed as change in intrapleural pressure at 5 mg/kg after intravenous infusion for 6 mins (RVb= -21.2+/-26.5 %); type: functional, Canis lupus familiaris
[17] = Cmax in chimpanzee at 1 mg/kg, po; type: ADME, organism-based, Pan troglodytes; parameters: dose 1 mg/kg, route oral; settings: in vivo; summary of the method: as §1
[18] = Elimination half life in chimpanzee at 0.5 mg/kg, iv; type: ADME, organism-based, Pan troglodytes; parameters: dose 0.5 mg/kg, route intravenous; settings: in vivo, read-out: beta t1/2 (converted)
Summary of the method: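 One chimpanzee received 0.5 mg/kg iv over 10 min (0.2 mL/kg) in 10% DMAC, 70% propylene glycol and deionized water. Blood was drawn into EDTA predose and at 6, 15, 30 min and 2, 4, 6, 9, 12, 24, 36, 48, 72 and 96 h.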

Canis familiaris [19] = experiment: Effect on respiratory function in spontaneously breathing mongrel dog assessed as change in minute volume at 5 mg/kg after intravenous infusion for 6 mins (RVb= -3.6+/-7.5 %); type: functional, Canis lupus familiaris
Canis familiaris [20] = experiment: Effect on respiratory function in spontaneously breathing mongrel dog assessed as change in airway resistance at 5 mg/kg after intravenous infusion for 15 mins (RVb= 27.8+/-17.9 %); type: functional, Canis lupus familiaris
Canis familiaris [21] = experiment: Effect on respiratory function in spontaneously breathing mongrel dog assessed as change in intrapleural pressure at 5 mg/kg after intravenous infusion for 60 mins (RVb= 18.5+/-19.9 %); type: functional, Canis lupus familiaris
[22] = Volume of distribution at steady state in rat at 1 mg/kg, iv and 5 mg/kg, po; type: ADME, organism-based; settings: in vivo, read-out: Vdss
Summary of the method: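 Rats (n = 3) dosed iv at 1 mg/kg in 10% DMAC, 70% propylene glycol and deionized water, and orally at 5 mg/kg in 0.5% methylcellulose.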

Rattus norvegicus [23] = experiment: Effect on acute renal function in rat assessed as change in osmolality in urine per 100 gm body weight at 30 mg/kg, po (RVb= 325+/-1.9 mg/dl); type: functional
[24] = Cmax in Beagle dog at 1 mg/kg, po by cassette dosing; type: ADME, organism-based, Canis lupus familiaris; parameters: dose 1 mg/kg, route oral; settings: in vivo

SMILES: CC[C@@H](C)Nc1nc(C)nc2c(-c3ccc(OC)nc3C)c(C)nn12 [PEXACERFONT]
- Activity (Rattus norvegicus [1]): 37%
- Activity (Canis familiaris [2]): 10 mmHg
- concentration at 0.5 h [3]: 150 nM
- IC50 [4]: 6.1 nM
- half-life [5]: 10.7 h
- AUC(0-inf) [6]: 11.9 µM·h
- Time (Rattus norvegicus [7]): 157 s
- Activity (Rattus norvegicus [8]): Active
- Activity (Canis familiaris [9]): -0.3%
- Activity (Rattus norvegicus [10]): 4106 cm
- bioavailability [11]: 40%
- Activity (Rattus norvegicus [12]): 166 mg/dL
- Activity (Canis familiaris [13]): -2.9%
- Activity (Canis familiaris [14]): 15.3%
- Activity (Canis familiaris [15]): -10.7%
- Activity (Canis familiaris [16]): 3.3%
- Cmax [17]: 840 nM
- half-life [18]: 30 h
- Activity (Canis familiaris [19]): 28.1%
- Activity (Canis familiaris [20]): 9%
- Activity (Canis familiaris [21]): 0.7%
- Vd [22]: 14.9 L/kg
- Activity (Rattus norvegicus [23]): 240 milliosmole
- Cmax [24]: 301 nM
